Data from ChEMBL document CHEMBL1208666, “Novel 6,8-dibromo-4(3H)quinazolinone derivatives of anti-bacterial and anti-fungal activities” (2010).
≈ marks a conversion by molar mass, not a printed value. Calls of active or inactive are those of the source. No cut-off for these calls is given here.

What was measured:
[1] = test system: Escherichia coli; test: Antibacterial activity against Escherichia coli O157 at 100 ug/ml after 24 hrs by paper disc diffusion technique; format: functional; conditions: O157, 24 h, read-out: IZ
[2] = test system: Escherichia coli; test: Antibacterial activity against Escherichia coli O157 after 24 hrs by agar streak dilution method; format: functional; conditions: O157, 24 h
[3] = test system: Salmonella typhimurium; test: Antibacterial activity against Salmonella Typhimurium at 100 ug/ml after 24 hrs by paper disc diffusion technique; format: functional, Salmonella enterica subsp. enterica serovar Typhimurium; conditions: Salmonella enterica, read-out: IZ
How it was run: (§1)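 Paper disc diffusion on Mueller Hinton agar, autoclaved at 120 °C for 30 min. Medium at 40–50 °C was seeded at 1 ml/100 ml with a 10^5 cfu/ml suspension matched to 0.9 McFarland. It was poured 3–4 mm deep, and discs with compound in DMSO were laid on it. Plates were pre-incubated 1 h at room temperature, then 37 °C for 24 h. The inhibition zone was measured.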

[4] = test system: Salmonella typhimurium; test: Antibacterial activity against Salmonella Typhimurium after 24 hrs by agar streak dilution method; format: functional, Salmonella enterica subsp. enterica serovar Typhimurium; conditions: Salmonella enterica
How it was run: (§2)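 Agar streak dilution on Mueller Hinton agar. Compound stock in DMSO was added in graded amounts to molten sterile agar at 40–50 °C. This was poured 3–4 mm deep and left to solidify. Bacterial suspension of about 10^5 cfu/ml was applied to the serially diluted plates. Plates were incubated at 37 °C for 24 h to read the MIC. Strains were food-poisoning isolates from animal byproducts.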

[5] = test system: Listeria monocytogenes; test: Antibacterial activity against Listeria monocytogenes at 100 ug/ml after 24 hrs by paper disc diffusion technique; format: functional; conditions: read-out: IZ; how it was run: as §1
[6] = test system: Listeria monocytogenes; test: Antibacterial activity against Listeria monocytogenes after 24 hrs by agar streak dilution method; format: functional; how it was run: as §2
[7] = test system: Staphylococcus aureus; test: Antibacterial activity against Staphylococcus aureus at 100 ug/ml after 24 hrs by paper disc diffusion technique; format: functional; conditions: read-out: IZ; how it was run: as §1
[8] = test system: Staphylococcus aureus; test: Antibacterial activity against Staphylococcus aureus after 24 hrs by agar streak dilution method; format: functional; how it was run: as §2
[9] = test system: Pseudomonas aeruginosa; test: Antibacterial activity against Pseudomonas aeruginosa at 100 ug/ml after 24 hrs by paper disc diffusion technique; format: functional; conditions: read-out: IZ; how it was run: as §1
[10] = test system: Pseudomonas aeruginosa; test: Antibacterial activity against Pseudomonas aeruginosa after 24 hrs by agar streak dilution method; format: functional; how it was run: as §2
[11] = test system: Bacillus cereus; test: Antibacterial activity against Bacillus cereus at 100 ug/ml after 24 hrs by paper disc diffusion technique; format: functional; conditions: read-out: IZ; how it was run: as §1
[12] = test system: Bacillus cereus; test: Antibacterial activity against Bacillus cereus after 24 hrs by agar streak dilution method; format: functional; how it was run: as §2
[13] = test system: Candida albicans; test: Antifungal activity against Candida albicans at 100 ug/ml after 48 hrs by paper disc diffusion technique; format: functional
How it was run: (§3)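 Paper disc diffusion on Sabouraud dextrose agar, autoclaved at 120 °C for 30 min. Medium at 40–50 °C was seeded at 1 ml/100 ml with a 10^5 cfu/ml fungal suspension matched to 0.9 McFarland. It was poured 3–4 mm deep, and compound discs in DMSO were applied. Plates were pre-incubated 1 h at room temperature, then 28 °C for 48 h. The inhibition zone was recorded.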

[14] = test system: Aspergillus flavus; test: Antifungal activity against Aspergillus flavus at 100 ug/ml after 48 hrs by paper disc diffusion technique; format: functional; conditions: for zone of inhibition at 100 µg/mL: read-out: IZ; how it was run: as §3
[15] = test system: Aspergillus flavus; test: Antifungal activity against Aspergillus flavus after 48 hrs by agar streak dilution method; format: functional
How it was run: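 Fungal MIC by agar streak dilution on Sabouraud dextrose agar. Compound stock in DMSO was added in graded amounts to molten sterile medium at 40–50 °C. This was poured 3–4 mm deep and left to solidify. Fungal suspension of about 10^5 cfu/ml was applied to the serially diluted plates. Plates were incubated at 37 °C for 48 h.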

| Structure (SMILES) | zone of inhibition at 100 µg/mL [1] [mm] | MIC [2] [µg/mL] | zone of inhibition at 100 µg/mL [3] [mm] | MIC [4] [µg/mL] | zone of inhibition at 100 µg/mL [5] [mm] | MIC [6] [µg/mL] | zone of inhibition at 100 µg/mL [7] [mm] | MIC [8] [µg/mL] | zone of inhibition at 100 µg/mL [9] [mm] | MIC [10] [µg/mL] | zone of inhibition at 100 µg/mL [11] [mm] | MIC [12] [µg/mL] | inhibition zone (IZ) [13] | zone of inhibition at 100 µg/mL [14] [mm] | MIC [15] [µg/mL] | inhibition zone (IZ) [14] |
| --- | --- | --- | --- | --- | --- | --- | --- | --- | --- | --- | --- | --- | --- | --- | --- | --- |
| O=C(N/N=C/c1ccccc1)c1ccc(-n2c(-c3ccccc3)nc3c(Br)cc(Br)cc3c2=O)cc1 | 11 | 45 (≈ 74.7 µM) | 10 | > 50 | 13 | 35 (≈ 58.1 µM) | 12 | 25 (≈ 41.5 µM) | 12 | 50 (≈ 83 µM) | 12 | 30 (≈ 49.8 µM) | inactive | 10 | 25 (≈ 41.5 µM) | – |
| O=C1CC(=O)N(C(=O)c2ccc(-n3c(-c4ccccc4)nc4c(Br)cc(Br)cc4c3=O)cc2)N1 | – | – | 12 | 50 (≈ 85.9 µM) | 10 | > 50 | 9 | > 50 | 11 | > 50 | 10 | > 50 | inactive | 18 | 1.9 (≈ 3.26 µM) | – |
| O=C(NN1C(=O)CSC1c1ccccc1)c1ccc(-n2c(-c3ccccc3)nc3c(Br)cc(Br)cc3c2=O)cc1 (configuration not stated) | 10 | > 50 | 16 | 4.1 (≈ 6.06 µM) | 13 | 32 (≈ 47.3 µM) | 12 | 25 (≈ 37 µM) | 12 | 35 (≈ 51.7 µM) | 9 | 50 (≈ 73.9 µM) | inactive | – | – | inactive |
| O=C(N/N=C/c1ccc(Cl)cc1)c1ccc(-n2c(-c3ccccc3)nc3c(Br)cc(Br)cc3c2=O)cc1 | 12 | 20 (≈ 31.4 µM) | 10 | > 50 | 14 | 30 (≈ 47.1 µM) | 12 | 25 (≈ 39.3 µM) | 12 | 20 (≈ 31.4 µM) | 16 | 5.5 (≈ 8.64 µM) | inactive | 16 | 12.5 (≈ 19.6 µM) | – |
| CC(=O)NNC(=O)c1ccc(-n2c(-c3ccccc3)nc3c(Br)cc(Br)cc3c2=O)cc1 | 9 | > 50 | 14 | 30 (≈ 53.9 µM) | 14 | 35 (≈ 62.9 µM) | 11 | 40 (≈ 71.9 µM) | 13 | 25 (≈ 44.9 µM) | 9 | > 50 | inactive | 22 | 1.2 (≈ 2.16 µM) | – |
| O=C(NN1C(=O)CSC1c1ccccc1O)c1ccc(-n2c(-c3ccccc3)nc3c(Br)cc(Br)cc3c2=O)cc1 (configuration not stated) | 13 | 30 (≈ 43.3 µM) | 12 | 50 (≈ 72.2 µM) | 15 | 15 (≈ 21.7 µM) | 11 | 45 (≈ 65 µM) | 12 | 35 (≈ 50.5 µM) | 9 | > 50 | inactive | – | – | inactive |
| COc1ccc(/C=N/NC(=O)c2ccc(-n3c(-c4ccccc4)nc4c(Br)cc(Br)cc4c3=O)cc2)cc1 | 8 | > 50 | 10 | > 50 | 12 | 50 (≈ 79.1 µM) | 11 | 50 (≈ 79.1 µM) | 11 | > 50 | 13 | 35.5 (≈ 56.1 µM) | inactive | 11 | 25 (≈ 39.5 µM) | – |
| CCOC(=O)c1ccc(-n2c(-c3ccccc3)nc3c(Br)cc(Br)cc3c2=O)cc1 | 11 | 50 (≈ 94.7 µM) | 16 | 3.12 (≈ 5.92 µM) | 14 | 25 (≈ 47.3 µM) | 17 | 1.56 (≈ 2.95 µM) | 12 | 50 (≈ 94.7 µM) | 9 | 50 (≈ 94.7 µM) | inactive | 10 | 25 (≈ 47.3 µM) | – |
| O=C(N/N=C/c1ccccc1O)c1ccc(-n2c(-c3ccccc3)nc3c(Br)cc(Br)cc3c2=O)cc1 | 10 | 50 (≈ 80.9 µM) | 13 | 30 (≈ 48.5 µM) | 11 | 50 (≈ 80.9 µM) | 15 | 12.5 (≈ 20.2 µM) | 11 | > 50 | 13 | 25.5 (≈ 41.2 µM) | inactive | 15 | 10.5 (≈ 17 µM) | – |
| Cc1ccc(/C=N/NC(=O)c2ccc(-n3c(-c4ccccc4)nc4c(Br)cc(Br)cc4c3=O)cc2)cc1 | 11 | 40 (≈ 64.9 µM) | 15 | 5 (≈ 8.11 µM) | 13 | 30 (≈ 48.7 µM) | 12 | 25 (≈ 40.6 µM) | 15 | 2.5 (≈ 4.06 µM) | 11 | 35 (≈ 56.8 µM) | inactive | 12 | 20 (≈ 32.5 µM) | – |
| NNC(=O)c1ccc(-n2c(-c3ccccc3)nc3c(Br)cc(Br)cc3c2=O)cc1 | 10 | > 50 | 11 | 50 (≈ 97.2 µM) | 11 | 50 (≈ 97.2 µM) | 10 | > 50 | 13 | 25 (≈ 48.6 µM) | 12 | 25 (≈ 48.6 µM) | inactive | 15 | 18.5 (≈ 36 µM) | – |
| O=C(O)c1cn(C2CC2)c2cc(N3CCNCC3)c(F)cc2c1=O [CIPROFLOXACIN] | 18 | – | 20 | 0.39 (≈ 1.18 µM) | 17 | 1.56 (≈ 4.71 µM) | 18 | 1.56 (≈ 4.71 µM) | 19 | 0.78 (≈ 2.35 µM) | 20 | 0.39 (≈ 1.18 µM) | – | – | – | – |
| O=C(NN1C(=O)CCC1=O)c1ccc(-n2c(-c3ccccc3)nc3c(Br)cc(Br)cc3c2=O)cc1 | 9 | > 50 | 18 | 1.7 (≈ 2.85 µM) | 12 | 50 (≈ 83.9 µM) | 9 | > 50 | 11 | > 50 | 9 | > 50 | inactive | 17 | 3.5 (≈ 5.87 µM) | – |
